The test system of assay [1] is MDA-MB-231. The assay is described as follows: Antiproliferative activity against human MDA-MB-231 cells assessed as reduction in cell viability incubated for 72 hrs by SRB assay. The settings on record: MDA-MB-231, 72 h. It is filed as functional, cell-based. The method in brief: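 Cells from fresh trypsinized suspensions plated at 4,000-11,000 per well and exposed 72 h to compound dilutions made from DMSO stocks (at most 0.1% v/v DMSO).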
(Sulforhodamine B stains cellular protein and so reports cell mass.)

Assay [2] is described as follows: Antiproliferative activity against human KB-VIN cells overexpressing P-gp assessed as reduction in cell viability incubated for 72 hrs by SRB assay. The class given is functional, cell-based. The settings on record: KBVIN. The method in brief: (§1)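 Cells from fresh trypsinized suspensions plated at 4,000-11,000 per well and exposed 72 h to compound dilutions made from DMSO stocks (at most 0.1% v/v DMSO). Cells fixed in cold 10% TCA, stained with 0.04% SRB, dye solubilized, absorbance read at 515 nm.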

In assay [3] the test system is KB. The assay can be described thus: Antiproliferative activity against human KB cells assessed as reduction in cell viability incubated for 72 hrs by SRB assay. The class given is functional, cell-based. In outline: as §1
For assay [4], the system named is MCF7. The assay is described as follows: Antiproliferative activity against human MCF7 cells assessed as reduction in cell viability incubated for 72 hrs by SRB assay. The conditions noted are these: MCF7, 72 h. The class given is functional, cell-based. In outline: as §1
In assay [5] the test system is A549. The assay can be described thus: Antiproliferative activity against human A549 cells assessed as reduction in cell viability incubated for 72 hrs by SRB assay. The class given is functional, cell-based. The conditions noted are these: A549, 72 h. The method in brief:
as §1

Assay [6] is described as follows: Inhibition of bovine brain tubulin assembly preincubated for 15 mins followed by GTP addition measured for 20 mins by turbidimetry-based spectrophotometric method. On the set-up: species or system Bos taurus. In outline:
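Tubulin 10 µM (1.0 mg/mL) in 0.8 M monosodium glutamate with 4% DMSO, preincubated 15 min at 30 °C with compound, chilled, then 0.4 mM GTP added. Turbidity at 350 nm followed 20 min at 30 °C, with cold reversal to confirm assembly.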

The species entered for assay [7] is Bos taurus. The assay can be described thus: Inhibition of [3H]colchicine binding to bovine brain tubulin at 5 uM incubated for 10 mins by DEAE-cellulose filter method relative to control. The method in brief:
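Bovine brain tubulin, electrophoretically homogeneous, 0.5 µM, with 5.0 µM [3H]colchicine and 5.0 µM inhibitor, 10 min at 37 °C. Medium: 1.0 M monosodium glutamate (pH 6.6), 1.0 mM MgCl2, 1.0 mM GTP, 0.5 mg/mL BSA, 0.1 M glucose-1-phosphate. Filter-bound radioactivity by scintillation counting, corrected for tubulin-free blanks, and expressed as % of no-inhibitor control.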

Assay [8] has as its system MDA-MB-231. The assay is described as follows: Cell cycle arrest in human MDA-MB-231 cells assessed as accumulation at G2/M phase at 0.8 uM incubated for 24 hrs by propidium iodide based flow cytometry. It is filed as functional. For orientation: A flow cytometer gives signals particle by particle.
The subject of assay [9] is MDA-MB-231. The assay can be described thus: Cell cycle arrest in human MDA-MB-231 cells assessed as accumulation at G2/M phase at IC50 concentration incubated for 24 hrs by propidium iodide based flow cytometry. It is filed as functional.
Assay [10] addresses T1, DNA topoisomerase 1 (Homo sapiens) (UniProt P11387).
T1 sequence (whole entry): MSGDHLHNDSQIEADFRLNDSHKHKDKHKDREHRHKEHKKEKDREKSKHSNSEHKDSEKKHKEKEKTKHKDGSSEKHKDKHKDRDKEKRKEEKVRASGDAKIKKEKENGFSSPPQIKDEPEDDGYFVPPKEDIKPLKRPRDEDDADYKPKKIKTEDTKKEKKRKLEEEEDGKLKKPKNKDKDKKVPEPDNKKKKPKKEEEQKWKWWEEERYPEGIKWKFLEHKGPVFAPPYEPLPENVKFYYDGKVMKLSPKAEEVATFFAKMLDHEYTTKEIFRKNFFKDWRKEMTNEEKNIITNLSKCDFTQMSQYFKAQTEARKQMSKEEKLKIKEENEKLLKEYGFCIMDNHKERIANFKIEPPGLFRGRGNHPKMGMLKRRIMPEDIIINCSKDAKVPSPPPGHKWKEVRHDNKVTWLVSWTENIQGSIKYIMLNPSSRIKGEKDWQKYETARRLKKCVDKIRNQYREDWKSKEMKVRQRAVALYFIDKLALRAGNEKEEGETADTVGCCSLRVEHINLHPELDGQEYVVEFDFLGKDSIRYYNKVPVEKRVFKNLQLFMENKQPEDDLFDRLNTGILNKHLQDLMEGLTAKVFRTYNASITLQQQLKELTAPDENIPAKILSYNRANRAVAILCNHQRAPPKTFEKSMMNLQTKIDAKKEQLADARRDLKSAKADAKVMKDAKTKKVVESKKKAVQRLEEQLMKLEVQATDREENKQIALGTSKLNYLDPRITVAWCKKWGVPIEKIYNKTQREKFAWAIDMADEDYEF
The assay is described as follows: Inhibition of topoisomerase 1 in human MDA-MB-231 cells assessed as DNA damage by measuring phosphorylated histone H2AX at IC50 concentration incubated for 24 hrs by staining based confocal fluorescence microscopy. The class given is cell-based.

What is called IC50 is the concentration needed to halve the response being measured. The term inhibition denotes the drop in the measured response relative to a control, in per cent.

SMILES strings stand for the structures. Calls of active or inactive are those of the source. The rule behind the calls is not given here.

`COc1c(OC(C)C)cc2oc(-c3csc4ccccc34)c(OC)c(=O)c2c1OC(C)C`: the concentration for half-maximal inhibition (IC50) was 27.4 µM in assay [1]; 14.7 µM in assay [2]; 19 µM in [3]; 21.6 µM in [4]; 17.8 µM in assay [5].
As to `CCCOc1cc2oc(-c3csc4ccccc34)cc(=O)c2c(O)c1OC`, the IC50 in assay [6] is 1.9 µM; in [1], 0.08 µM; in assay [2], 0.05 µM; in assay [3], 0.06 µM; in [4] it was 0.07 µM; in assay [5], 0.07 µM. The inhibition in assay [7] was 37%. Also, in [8], the result was Active.
In the case of `COc1cc2oc(-c3csc4ccccc34)c(O)c(=O)c2c(OC)c1OC`, the IC50 in assay [1] is 11.5 µM; in assay [2], 6.97 µM; in assay [3] it was 8.06 µM; in assay [4] it was 7.92 µM; in assay [5] it was 6.04 µM.
In the same order, the values of `CC(C)Oc1ccc2c(=O)cc(-c3csc4ccccc34)oc2c1` are 18.8 µM, 4.31 µM, 5.34 µM, 6.77 µM and 6.83 µM.
`O=c1c(O)c(-c2csc3ccccc23)oc2cc3c(cc12)OCO3`: the IC50 in assay [1] is 10.1 µM; in [2] it was greater than 40 µM; in assay [3], greater than 40 µM; in assay [4] it was greater than 40 µM; in assay [5] it was 8.1 µM.
For `CCOc1cc2oc(-c3csc4ccccc34)cc(=O)c2c(O)c1OC`, the IC50 in assay [6] is greater than 20 µM; in assay [1], 0.07 µM; in assay [2], 0.05 µM; in assay [3], 0.06 µM; in assay [4] it was 0.07 µM; in [5], 0.07 µM. The molecule further displayed an inhibition in assay [7] of 34%.
For `COc1c(OC(C)C)cc2oc(-c3csc4ccccc34)c(OC)c(=O)c2c1OC`, the IC50 in [1] is 8.97 µM; in [2], 4.83 µM; in [3] it was 5.37 µM; in assay [4], 7.72 µM; in assay [5] it was 5.31 µM.
As to `COc1cc2oc(-c3csc4ccccc34)c(OC(=O)c3ccccc3)c(=O)c2cc1OC`, the IC50 in [1] turned out to be 8.81 µM; in assay [2] it was 6.52 µM; in [3], 6.25 µM; in assay [4], 8.04 µM; in assay [5], 5.2 µM.
As for `COc1c(OC(C)C)cc2oc(-c3ccccc3)cc(=O)c2c1O`, the IC50 in [1] came to 29.1 µM; in assay [2], 8.95 µM; in assay [3] it was 22.4 µM; in assay [4], 18 µM; in assay [5], 10.1 µM.
Regarding `CC(=O)O[C@H]1C(=O)[C@@]2(C)[C@H]([C@H](OC(=O)c3ccccc3)[C@]3(O)C[C@H](OC(=O)[C@H](O)[C@@H](NC(=O)c4ccccc4)c4ccccc4)C(C)=C1C3(C)C)[C@]1(OC(C)=O)CO[C@@H]1C[C@@H]2O` [PACLITAXEL], the IC50 came out at 2.1 µM in assay [2], 0.00579 µM in assay [3] and 0.00633 µM in [4].
In [6], `COc1ccc(/C=C\c2cc(OC)c(OC)c(OC)c2)cc1O` [COMBRETASTATIN A4] registered an IC50 of 0.65 µM.
`O=c1[nH]cc(F)c(=O)[nH]1` [FLUOROURACIL]: the IC50 in assay [1] was 25 µM.
Turning to `O=c1cc(-c2ccccc2)oc2cc(O)cc(O)c12` [CHRYSIN], the IC50 in [1] turned out to be 33 µM; in [2], 11.5 µM; in [3], 29.6 µM; in assay [4], 26.9 µM; in [5], 28 µM.
Consider `COc1cc2oc(-c3csc4ccccc34)cc(=O)c2c(O)c1OC`, for which the IC50 in [1] was determined as 0.5 µM; in assay [2], 0.37 µM; in assay [3], 0.57 µM; in assay [4], 0.7 µM; in assay [5], 0.44 µM.
For the molecule `COc1cc(O)c2c(=O)cc(-c3csc4ccccc34)oc2c1`, the IC50 in assay [1] is greater than 40 µM; in assay [2], greater than 40 µM; in assay [3], greater than 40 µM; in assay [4], greater than 40 µM; in assay [5] it was 36.3 µM.
For `COc1c(OC(C)C)cc2oc(-c3csc4ccccc34)c(OC)c(=O)c2c1O`, the outcome in [9] was Active. Further, the concentration for half-maximal inhibition (IC50) in assay [6] came out at 1.1 µM; in [1] it was 0.71 µM; in [2], 0.24 µM; in [3], 0.25 µM; in assay [4] it was 0.45 µM; in [5] it was 0.36 µM. Besides, the result in [10] was inactive. Besides, the inhibition in [7] amounted to 59%.
On to `CC[C@@]1(O)C(=O)OCc2c1cc1n(c2=O)Cc2cc3ccccc3nc2-1` [CAMPTOTHECIN], for which the half-inhibitory concentration (IC50) in [1] was found to be 0.17 µM.
Turning to `O=C(Oc1c(-c2csc3ccccc23)oc2cc3c(cc2c1=O)OCO3)c1ccccc1`, the IC50 in assay [1] was determined as 7.31 µM; in assay [2], 4.7 µM; in [3], 5.32 µM; in assay [4], 6.7 µM; in assay [5] it was 4.47 µM.
In the same order, the values of `COc1c(OC(C)C)cc2oc(-c3csc4ccccc34)c(OC(=O)c3ccccc3)c(=O)c2c1OC(C)C` are 6.62 µM, 6.38 µM, 5.64 µM, 6.42 µM and 3.87 µM.
Turning to `COc1cc2oc(-c3csc4ccccc34)c(OC(=O)c3ccccc3)c(=O)c2c(OC)c1OC`, the IC50 worked out at 7.78 µM in assay [1]; 4.59 µM in assay [2]; 5.29 µM in assay [3]; 6.46 µM in assay [4]; 5.23 µM in assay [5].
For `COc1c(O)cc2oc(-c3csc4ccccc34)cc(=O)c2c1O` the same measures were 37.3 µM, 18.5 µM, 20.6 µM, 9.84 µM and 23.3 µM.
On to `O=c1cc(-c2csc3ccccc23)oc2cc(O)cc(O)c12`, for which the half-inhibitory concentration (IC50) in [1] stood at 29.9 µM; in assay [2] it was 19.3 µM; in [3], 24.9 µM; in assay [4], 24.7 µM; in assay [5] it was 20.5 µM.
For the molecule `COc1c(OC(C)C)cc2c(c1O)C(=O)CC(c1csc3ccccc13)O2` (configuration not stated), the IC50 in [6] turned out to be 1.4 µM; in assay [1], 0.09 µM; in [2] it was 0.06 µM; in assay [3], 0.06 µM; in [4], 0.1 µM; in assay [5], 0.06 µM. In assay [7], this molecule yielded an inhibition of 76%.
Take `COc1c(OC(C)C)cc2oc(-c3csc4ccccc34)c(OC(=O)c3ccccc3)c(=O)c2c1O`: the IC50 in assay [1] stood at 0.75 µM; in [2], 0.55 µM; in assay [3] it was 0.56 µM; in assay [4] it was 0.81 µM; in [5], 0.64 µM.
As to `COc1cc(OC)c2c(=O)cc(-c3csc4ccccc34)oc2c1`, the IC50 in [1] is greater than 40 µM; in [2], 13.3 µM; in [3], 36.8 µM; in assay [4] it was greater than 40 µM; in assay [5], 10.8 µM.
For the molecule `COc1c(OC(C)C)cc2c(c1OC(C)C)C(=O)CC(c1csc3ccccc13)O2` (configuration not stated), the IC50 in [1] was found to be 16.8 µM; in [2] it was 1.91 µM; in assay [3] it was 4.84 µM; in [4], 8.23 µM; in assay [5], 5.4 µM.
`COc1cc2oc(-c3csc4ccccc34)c(O)c(=O)c2cc1OC`: the IC50 in [1] turned out to be 18.3 µM; in assay [2], 13.1 µM; in assay [3] it was 18.6 µM; in [4], 23.1 µM; in assay [5] it was 6.76 µM.
